Source: ChEMBL document CHEMBL1687890, “Design, synthesis, pharmacological evaluation, and structure-activity study of novel endomorphin analogues with multiple structural modifications” (J Med Chem, 2011)

Assays:
[1] = Half life in rat brain homogenate by RP-HPLC; type: ADME, tissue-based
Procedure, shortened: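 Peptide (1 mM stock in 50 mM Tris-HCl pH 7.4, 1:10 into homogenate) incubated at 37 °C with crude rat brain homogenate (5.0 mg/mL protein). Aliquots quenched with HCl, centrifuged, supernatant run on RP-HPLC. k from linear regression of ln(A/A0) vs time over at least 5 time points; t1/2 = ln2/k, pseudo-first-order. At least three experiments.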

[2] = target: Mu-type opioid receptor (Rattus norvegicus) (UniProt P33535); test: Agonist activity at opioid receptor in mu rat brain membrane by [35S]GTPgammaS binding assay relative to baseline in presence of opioid-selective antagonist naloxone; type: functional, cell membranes
[3] = target: Mu-type opioid receptor (Rattus norvegicus) (UniProt P33535); test: Agonist activity at mu opioid receptor in rat brain membrane by [35S]GTPgammaS binding assay relative to baseline; type: functional, cell membranes
[4] = target: Delta-type opioid receptor (Rattus norvegicus, UniProt P33533); test: Displacement of [3H][Ile5,6]deltorphin2 from delta opioid receptor in rat brain membrane homogenate by liquid scintillation counting; type: cell membranes
Mu-type opioid receptor [5] = target: T1, Mu-type opioid receptor (Rattus norvegicus, UniProt P33535); test: Displacement of [3H]DAMGO from mu opioid receptor in rat brain membrane homogenate by liquid scintillation counting; type: cell membranes
Rattus norvegicus = organism: Rattus norvegicus; test: Selectivity ratio of Ki for delta opioid receptor in rat brain to mu opioid receptor in rat brain; type: tissue-based
Mu-type opioid receptor [6] = target: T1, Mu-type opioid receptor; test: Agonist activity at mu opioid receptor in rat brain membrane by [35S]GTPgammaS binding assay; type: functional, cell membranes

Sequence of Mu-type opioid receptor (Rattus norvegicus) (P33535 whole entry): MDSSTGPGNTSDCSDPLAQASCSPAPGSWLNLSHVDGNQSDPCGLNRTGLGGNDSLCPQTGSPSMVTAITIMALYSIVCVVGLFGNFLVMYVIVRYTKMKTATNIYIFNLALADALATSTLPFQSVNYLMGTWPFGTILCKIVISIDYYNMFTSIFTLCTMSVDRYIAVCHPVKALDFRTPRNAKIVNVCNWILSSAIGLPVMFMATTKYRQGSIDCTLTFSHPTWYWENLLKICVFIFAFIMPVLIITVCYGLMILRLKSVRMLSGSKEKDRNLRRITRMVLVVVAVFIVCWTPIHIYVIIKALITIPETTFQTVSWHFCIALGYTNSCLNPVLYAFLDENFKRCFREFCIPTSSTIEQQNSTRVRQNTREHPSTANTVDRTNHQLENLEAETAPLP
T1 sequence (P33535 whole entry): as above
Sequence of Delta-type opioid receptor (P33533 whole entry): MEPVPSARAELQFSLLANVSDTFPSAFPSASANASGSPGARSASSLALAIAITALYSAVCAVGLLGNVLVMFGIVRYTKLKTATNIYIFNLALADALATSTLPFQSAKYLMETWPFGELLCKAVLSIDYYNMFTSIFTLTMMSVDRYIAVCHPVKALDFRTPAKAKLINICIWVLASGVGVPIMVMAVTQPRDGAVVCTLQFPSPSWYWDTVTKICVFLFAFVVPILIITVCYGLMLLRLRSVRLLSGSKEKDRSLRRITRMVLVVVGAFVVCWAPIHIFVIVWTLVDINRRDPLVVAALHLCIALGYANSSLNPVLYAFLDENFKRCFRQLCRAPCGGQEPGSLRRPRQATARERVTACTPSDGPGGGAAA

| SMILES | half-life [1] | Emax [2] | Emax [3] | Ki [4] | Ki (Mu-type opioid receptor [5]) | Ratio Ki (Rattus norvegicus) | EC50 (Mu-type opioid receptor [6]) |
| --- | --- | --- | --- | --- | --- | --- | --- |
| NC(=O)[C@H](Cc1ccccc1)NC(=O)[C@H](Cc1ccccc1)NC(=O)[C@@H]1CCCN1C(=O)[C@@H](N)Cc1ccc(O)cc1 [ENDOMORPHIN 2] | 0.095 h | 123% | 163% | – | – | – | – |
| C[C@@H](NC(=O)[C@@H](N)Cc1ccc(O)cc1)C(=O)NCC(=O)N(C)[C@@H](Cc1ccccc1)C(=O)NCCO | – | 119% | 178% | – | – | – | – |
| Cc1cc(CC(N)C(=O)N[C@@H]2CCCC[C@@H]2C(=O)N[C@@H](Cc2ccccc2)C(=O)NC(Cc2ccc(F)cc2)C(N)=O)cc(C)c1O (some centres undefined) | > 20 h | – | – | 0.096 µM | – | – | – |
| C[C@H](c1ccccc1)[C@@H](NC(=O)[C@H](Cc1c[nH]c2ccccc12)NC(=O)[C@H]1CCCC[C@H]1NC(=O)[C@@H](N)Cc1ccc(O)cc1)C(N)=O | – | – | – | 3.36 µM | 0.0346 µM | 97 | – |
| C[C@@H](c1ccccc1)[C@H](NC(=O)[C@H](Cc1c[nH]c2ccccc12)NC(=O)[C@H]1CCCC[C@H]1NC(=O)[C@@H](N)Cc1ccc(O)cc1)C(N)=O | > 20 h | 130% | 162% | 1.44 µM | 0.0042 µM | 343 | 0.264 µM |
| C[C@H](c1ccccc1)[C@@H](NC(=O)[C@H](Cc1ccccc1)NC(=O)[C@H]1CCCC[C@H]1NC(=O)[C@@H](N)Cc1ccc(O)cc1)C(N)=O | – | – | – | 1.27 µM | – | – | – |
| Cc1cc(CC(N)C(=O)N[C@@H]2CCCC[C@@H]2C(=O)N[C@@H](Cc2c[nH]c3ccccc23)C(=O)NC(Cc2ccc(F)cc2)C(N)=O)cc(C)c1O (some centres undefined) | – | 127% | 163% | 2.64 µM | 0.0111 µM | 237 | 0.0081 µM |
| NC(=O)C(Cc1ccc(F)cc1)NC(=O)[C@H](Cc1c[nH]c2ccccc12)NC(=O)[C@@H]1CCCC[C@@H]1NC(=O)[C@@H](N)Cc1ccc(O)cc1 (some centres undefined) | – | – | – | 7.82 µM | 0.143 µM | 54 | – |
| NC(=O)C(Cc1ccc(F)cc1)NC(=O)[C@H](Cc1ccccc1)NC(=O)[C@H]1CCCC[C@H]1NC(=O)[C@@H](N)Cc1ccc(O)cc1 (some centres undefined) | – | – | – | 0.366 µM | – | – | – |
| Cc1cc(CC(N)C(=O)N[C@@H]2CCCC[C@@H]2C(=O)N[C@@H](Cc2c[nH]c3ccccc23)C(=O)N[C@@H](C(N)=O)[C@H](C)c2ccccc2)cc(C)c1O (some centres undefined) | – | – | – | 0.287 µM | 0.00411 µM | 69 | – |
| Cc1cc(CC(N)C(=O)N[C@@H]2CCCC[C@@H]2C(=O)N[C@@H](Cc2ccccc2)C(=O)N[C@H](C(N)=O)[C@@H](C)c2ccccc2)cc(C)c1O (some centres undefined) | > 20 h | 146% | 159% | 0.142 µM | 0.00047 µM | 302 | 0.017 µM |
| Cc1cc(CC(N)C(=O)N[C@@H]2CCCC[C@@H]2C(=O)N[C@@H](Cc2ccccc2)C(=O)N[C@@H](C(N)=O)[C@H](C)c2ccccc2)cc(C)c1O (some centres undefined) | – | – | – | 0.198 µM | 0.0097 µM | 20 | – |
| C[C@@H](c1ccccc1)[C@H](NC(=O)[C@H](Cc1ccccc1)NC(=O)[C@H]1CCCC[C@H]1NC(=O)[C@@H](N)Cc1ccc(O)cc1)C(N)=O | – | – | – | 0.661 µM | – | – | – |
| NC(=O)C(Cc1ccc(F)cc1)NC(=O)[C@H](Cc1c[nH]c2ccccc12)NC(=O)[C@H]1CCCC[C@H]1NC(=O)[C@@H](N)Cc1ccc(O)cc1 (some centres undefined) | > 20 h | 125% | 174% | 0.571 µM | 0.0032 µM | 178 | 0.38 µM |
| NC(=O)C(Cc1ccc(F)cc1)NC(=O)[C@H](Cc1ccccc1)NC(=O)[C@@H]1CCCC[C@@H]1NC(=O)[C@@H](N)Cc1ccc(O)cc1 (some centres undefined) | – | – | – | 0.689 µM | – | – | – |
| NC(=O)[C@H](Cc1ccccc1)NC(=O)[C@H](Cc1c[nH]c2ccccc12)NC(=O)[C@@H]1CCCN1C(=O)[C@@H](N)Cc1ccc(O)cc1 [ENDOMORPHIN-1] | 0.105 h | 124% | 149% | – | – | – | – |
| Cc1cc(CC(N)C(=O)N[C@@H]2CCCC[C@@H]2C(=O)N[C@@H](Cc2c[nH]c3ccccc23)C(=O)N[C@H](C(N)=O)[C@@H](C)c2ccccc2)cc(C)c1O (some centres undefined) | – | 145% | 162% | 0.123 µM | 0.00093 µM | 132 | 0.0221 µM |
